Test results taken from ChEMBL document CHEMBL4118021, “Studies of TAK1-centered polypharmacology with novel covalent TAK1 inhibitors” (Bioorg Med Chem, 2017).
Active and inactive are the calls of the source. The rule behind the calls is not given here.

How the values were obtained:
[1] = biological target: Platelet-derived growth factor receptor alpha (Homo sapiens) (UniProt P16234); test: Inhibition of human PDGFRA (575 to 1002 residues) expressed in mammalian expression system assessed as enzyme activity at 1 uM by KINOMEScan assay relative to control; parameters: scale not given: the % may be the effect or the level left
Method in brief: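 In vitro ATP-site competition binding assay across a panel of 456 kinases, with compound tested at 1 and 10 μM.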

[2] = biological target: Serine/threonine-protein kinase TBK1 (Homo sapiens) (UniProt Q9UHD2); test: Inhibition of TBK1 in human SKCO1 cells at 1 uM after 4 hrs using biotin labeled TGDLFAIKVFNNISFLRPVDVQMR probe by mass-spectrometric analysis relative to control; type: cell-based
[3] = biological target: Protein transport protein Sec16A (Homo sapiens) (UniProt O15027); test: Binding affinity to SEC16A in human NCI-H23 cells at 1 uM by mass spectrometry based pull down assay; type: cell-based
[4] = biological target: Inosine-5'-monophosphate dehydrogenase 2 (Homo sapiens) (UniProt P12268); test: Binding affinity to IMPDH2 in human NCI-H23 cells at 1 uM by mass spectrometry based pull down assay; type: cell-based
[5] = biological target: Tight junction protein 1 (Homo sapiens) (UniProt Q07157); test: Binding affinity to TJP1 in human NCI-H358 cells at 1 uM by mass spectrometry based pull down assay; type: cell-based
[6] = biological target: Alpha-2-HS-glycoprotein (Homo sapiens) (UniProt P02765); test: Binding affinity to AHSG in human NCI-H23 cells at 1 uM by mass spectrometry based pull down assay; type: cell-based
Method in brief: (§1)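 NCI-H23 or NCI-H358 cells were grown and lysed. Lysates were incubated overnight at 4 °C with 1 μM biotinylated covalent probe or DMSO, then pulled down on streptavidin beads. Proteins were run on polyacrylamide gels and stained with Coomassie. Bands were excised, digested and identified by mass spectrometry.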

[7] = biological target: Far upstream element-binding protein 1 (Homo sapiens) (UniProt Q96AE4); test: Binding affinity to FUBP1 in human NCI-H23 cells at 1 uM by mass spectrometry based pull down assay; type: cell-based
[8] = biological target: Cyclin-dependent kinase 5 (Homo sapiens) (UniProt Q00535); test: Binding affinity to CDK5 in human NCI-H358 cells at 1 uM by mass spectrometry based pull down assay; type: cell-based
[9] = biological target: Opioid growth factor receptor (Homo sapiens) (UniProt Q9NZT2); test: Binding affinity to OGFR in human NCI-H23 cells at 1 uM by mass spectrometry based pull down assay; type: cell-based
[10] = biological target: ATP synthase F(1) complex subunit gamma, mitochondrial (Homo sapiens) (UniProt P36542); test: Binding affinity to ATP5C1 in human NCI-H358 cells at 1 uM by mass spectrometry based pull down assay; type: cell-based
[11] = biological target: Small ribosomal subunit protein uS2 (Homo sapiens) (UniProt P08865); test: Binding affinity to RPSA in human NCI-H23 cells at 1 uM by mass spectrometry based pull down assay; type: cell-based
[12] = biological target: Thioredoxin (Homo sapiens) (UniProt P10599); test: Binding affinity to TXN in human NCI-H23 cells at 1 uM by mass spectrometry based pull down assay; type: cell-based
[13] = biological target: Deoxyuridine 5'-triphosphate nucleotidohydrolase, mitochondrial (Homo sapiens) (UniProt P33316); test: Binding affinity to DUT in human NCI-H358 cells at 1 uM by mass spectrometry based pull down assay; type: cell-based
[14] = biological target: Transmembrane emp24 domain-containing protein 10 (Homo sapiens) (UniProt P49755); test: Binding affinity to TMED10 in human NCI-H358 cells at 1 uM by mass spectrometry based pull down assay; type: cell-based
[15] = biological target: N-acetyl-D-glucosamine kinase (Homo sapiens) (UniProt Q9UJ70); test: Binding affinity to NAGK in human NCI-H358 cells at 1 uM by mass spectrometry based pull down assay; type: cell-based
[16] = biological target: Lysine--tRNA ligase (Homo sapiens) (UniProt Q15046); test: Binding affinity to KARS in human NCI-H358 cells at 1 uM by mass spectrometry based pull down assay; type: cell-based
[17] = biological target: Actin-related protein 2/3 complex subunit 5 (Homo sapiens) (UniProt O15511); test: Binding affinity to ARPC5 in human NCI-H358 cells at 1 uM by mass spectrometry based pull down assay; type: cell-based
[18] = biological target: Heterogeneous nuclear ribonucleoprotein H2 (Homo sapiens) (UniProt P55795); test: Binding affinity to HNRNPH2 in human NCI-H23 cells at 1 uM by mass spectrometry based pull down assay; type: cell-based
[19] = biological target: AP-2 complex subunit alpha-1 (Homo sapiens) (UniProt O95782); test: Binding affinity to AP2A1 in human NCI-H358 cells at 1 uM by mass spectrometry based pull down assay; type: cell-based
[20] = biological target: ADP-ribosylation factor-like protein 8B (Homo sapiens) (UniProt Q9NVJ2); test: Binding affinity to ARL8B in human NCI-H23 cells at 1 uM by mass spectrometry based pull down assay; type: cell-based
[21] = biological target: T1, Mitogen-activated protein kinase kinase kinase 7 (Homo sapiens, UniProt O43318); test: Inhibition of TAK1 (unknown origin) after 60 mins by biochemical assay
T1 sequence (O43318 whole entry): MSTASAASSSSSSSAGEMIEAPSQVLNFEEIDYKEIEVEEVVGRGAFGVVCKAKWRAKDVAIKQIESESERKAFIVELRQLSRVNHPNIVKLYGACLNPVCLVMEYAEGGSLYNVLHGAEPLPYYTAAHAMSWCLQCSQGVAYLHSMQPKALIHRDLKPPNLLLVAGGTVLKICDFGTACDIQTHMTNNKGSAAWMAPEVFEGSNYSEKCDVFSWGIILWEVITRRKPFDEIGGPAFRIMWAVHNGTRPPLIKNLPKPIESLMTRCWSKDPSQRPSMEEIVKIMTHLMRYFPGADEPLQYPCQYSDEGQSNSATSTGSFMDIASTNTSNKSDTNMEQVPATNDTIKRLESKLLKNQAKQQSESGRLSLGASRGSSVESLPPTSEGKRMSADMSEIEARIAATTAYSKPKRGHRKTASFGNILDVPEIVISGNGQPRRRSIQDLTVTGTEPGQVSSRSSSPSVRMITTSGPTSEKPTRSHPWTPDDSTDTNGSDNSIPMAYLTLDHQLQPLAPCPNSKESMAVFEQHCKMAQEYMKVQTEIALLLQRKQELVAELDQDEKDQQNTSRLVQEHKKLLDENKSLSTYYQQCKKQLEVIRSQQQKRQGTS

[22] = biological target: Alkyldihydroxyacetonephosphate synthase, peroxisomal (Homo sapiens) (UniProt O00116); test: Binding affinity to AGPS in human NCI-H23 cells at 1 uM by mass spectrometry based pull down assay; type: cell-based; method in brief: as §1
[23] = biological target: LIM domain kinase 1 (Homo sapiens) (UniProt P53667); test: Binding affinity to LIMK1 in human NCI-H358 cells at 1 uM by mass spectrometry based pull down assay; type: cell-based
[24] = biological target: Epithelial splicing regulatory protein 1 (Homo sapiens) (UniProt Q6NXG1); test: Binding affinity to ESRP1 in human NCI-H358 cells at 1 uM by mass spectrometry based pull down assay; type: cell-based
Chain of Epithelial splicing regulatory protein 1 (Homo sapiens) (Q6NXG1 whole entry): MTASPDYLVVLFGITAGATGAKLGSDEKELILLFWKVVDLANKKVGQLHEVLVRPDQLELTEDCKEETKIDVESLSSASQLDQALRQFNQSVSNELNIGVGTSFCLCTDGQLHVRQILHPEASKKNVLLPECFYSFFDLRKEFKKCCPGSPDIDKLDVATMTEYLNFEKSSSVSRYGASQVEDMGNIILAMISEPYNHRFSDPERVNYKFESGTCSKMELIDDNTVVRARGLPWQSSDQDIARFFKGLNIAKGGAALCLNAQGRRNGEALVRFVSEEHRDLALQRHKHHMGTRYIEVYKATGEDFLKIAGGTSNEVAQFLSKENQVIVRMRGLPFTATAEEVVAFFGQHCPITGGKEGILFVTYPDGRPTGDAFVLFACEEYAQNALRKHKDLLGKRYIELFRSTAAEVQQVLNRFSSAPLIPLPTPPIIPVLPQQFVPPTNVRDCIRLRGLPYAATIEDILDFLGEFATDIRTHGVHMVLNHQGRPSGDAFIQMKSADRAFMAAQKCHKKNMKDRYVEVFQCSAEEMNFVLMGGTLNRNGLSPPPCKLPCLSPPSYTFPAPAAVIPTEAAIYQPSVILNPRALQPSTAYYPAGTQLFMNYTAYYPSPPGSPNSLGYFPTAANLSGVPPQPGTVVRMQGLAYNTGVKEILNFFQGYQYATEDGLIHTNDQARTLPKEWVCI

Chain of Inosine-5'-monophosphate dehydrogenase 2 (Homo sapiens) (P12268 2-514 limits assumed): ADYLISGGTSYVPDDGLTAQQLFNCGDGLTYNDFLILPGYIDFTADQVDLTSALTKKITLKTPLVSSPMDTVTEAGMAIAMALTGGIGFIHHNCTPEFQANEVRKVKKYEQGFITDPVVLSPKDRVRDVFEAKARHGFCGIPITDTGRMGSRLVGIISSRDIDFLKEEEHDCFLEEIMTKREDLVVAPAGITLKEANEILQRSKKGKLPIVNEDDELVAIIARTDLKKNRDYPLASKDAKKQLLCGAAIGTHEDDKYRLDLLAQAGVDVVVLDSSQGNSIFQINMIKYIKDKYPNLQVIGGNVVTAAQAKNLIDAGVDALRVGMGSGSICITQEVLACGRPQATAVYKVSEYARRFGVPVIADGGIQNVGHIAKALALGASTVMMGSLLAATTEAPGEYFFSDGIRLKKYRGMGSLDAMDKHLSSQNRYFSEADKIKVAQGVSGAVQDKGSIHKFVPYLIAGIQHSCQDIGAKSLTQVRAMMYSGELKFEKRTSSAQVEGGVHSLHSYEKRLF
Chain of ATP synthase F(1) complex subunit gamma, mitochondrial (Homo sapiens) (P36542 whole entry, one chain of several): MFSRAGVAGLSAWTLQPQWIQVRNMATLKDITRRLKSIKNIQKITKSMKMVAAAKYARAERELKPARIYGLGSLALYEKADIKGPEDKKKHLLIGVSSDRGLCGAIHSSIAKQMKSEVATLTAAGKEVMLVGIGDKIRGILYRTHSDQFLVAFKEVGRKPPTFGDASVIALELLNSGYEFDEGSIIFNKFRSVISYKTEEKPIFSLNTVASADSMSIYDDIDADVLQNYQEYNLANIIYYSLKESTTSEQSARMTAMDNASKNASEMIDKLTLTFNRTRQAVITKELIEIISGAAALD
Chain of N-acetyl-D-glucosamine kinase (Homo sapiens) (Q9UJ70 whole entry): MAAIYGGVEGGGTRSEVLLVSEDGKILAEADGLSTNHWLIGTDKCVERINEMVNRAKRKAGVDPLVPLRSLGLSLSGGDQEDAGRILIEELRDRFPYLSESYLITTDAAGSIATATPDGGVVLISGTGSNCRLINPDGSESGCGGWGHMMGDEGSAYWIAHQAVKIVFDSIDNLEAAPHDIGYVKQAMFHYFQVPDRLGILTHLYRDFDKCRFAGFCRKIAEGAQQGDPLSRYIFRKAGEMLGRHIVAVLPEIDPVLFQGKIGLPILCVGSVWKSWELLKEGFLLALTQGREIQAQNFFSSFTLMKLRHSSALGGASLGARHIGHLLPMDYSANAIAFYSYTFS
Chain of Thioredoxin (Homo sapiens) (P10599 whole entry): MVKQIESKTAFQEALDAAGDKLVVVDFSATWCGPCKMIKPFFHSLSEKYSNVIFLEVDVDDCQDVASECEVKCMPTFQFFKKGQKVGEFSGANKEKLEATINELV
Chain of Protein transport protein Sec16A (Homo sapiens) (O15027 whole entry): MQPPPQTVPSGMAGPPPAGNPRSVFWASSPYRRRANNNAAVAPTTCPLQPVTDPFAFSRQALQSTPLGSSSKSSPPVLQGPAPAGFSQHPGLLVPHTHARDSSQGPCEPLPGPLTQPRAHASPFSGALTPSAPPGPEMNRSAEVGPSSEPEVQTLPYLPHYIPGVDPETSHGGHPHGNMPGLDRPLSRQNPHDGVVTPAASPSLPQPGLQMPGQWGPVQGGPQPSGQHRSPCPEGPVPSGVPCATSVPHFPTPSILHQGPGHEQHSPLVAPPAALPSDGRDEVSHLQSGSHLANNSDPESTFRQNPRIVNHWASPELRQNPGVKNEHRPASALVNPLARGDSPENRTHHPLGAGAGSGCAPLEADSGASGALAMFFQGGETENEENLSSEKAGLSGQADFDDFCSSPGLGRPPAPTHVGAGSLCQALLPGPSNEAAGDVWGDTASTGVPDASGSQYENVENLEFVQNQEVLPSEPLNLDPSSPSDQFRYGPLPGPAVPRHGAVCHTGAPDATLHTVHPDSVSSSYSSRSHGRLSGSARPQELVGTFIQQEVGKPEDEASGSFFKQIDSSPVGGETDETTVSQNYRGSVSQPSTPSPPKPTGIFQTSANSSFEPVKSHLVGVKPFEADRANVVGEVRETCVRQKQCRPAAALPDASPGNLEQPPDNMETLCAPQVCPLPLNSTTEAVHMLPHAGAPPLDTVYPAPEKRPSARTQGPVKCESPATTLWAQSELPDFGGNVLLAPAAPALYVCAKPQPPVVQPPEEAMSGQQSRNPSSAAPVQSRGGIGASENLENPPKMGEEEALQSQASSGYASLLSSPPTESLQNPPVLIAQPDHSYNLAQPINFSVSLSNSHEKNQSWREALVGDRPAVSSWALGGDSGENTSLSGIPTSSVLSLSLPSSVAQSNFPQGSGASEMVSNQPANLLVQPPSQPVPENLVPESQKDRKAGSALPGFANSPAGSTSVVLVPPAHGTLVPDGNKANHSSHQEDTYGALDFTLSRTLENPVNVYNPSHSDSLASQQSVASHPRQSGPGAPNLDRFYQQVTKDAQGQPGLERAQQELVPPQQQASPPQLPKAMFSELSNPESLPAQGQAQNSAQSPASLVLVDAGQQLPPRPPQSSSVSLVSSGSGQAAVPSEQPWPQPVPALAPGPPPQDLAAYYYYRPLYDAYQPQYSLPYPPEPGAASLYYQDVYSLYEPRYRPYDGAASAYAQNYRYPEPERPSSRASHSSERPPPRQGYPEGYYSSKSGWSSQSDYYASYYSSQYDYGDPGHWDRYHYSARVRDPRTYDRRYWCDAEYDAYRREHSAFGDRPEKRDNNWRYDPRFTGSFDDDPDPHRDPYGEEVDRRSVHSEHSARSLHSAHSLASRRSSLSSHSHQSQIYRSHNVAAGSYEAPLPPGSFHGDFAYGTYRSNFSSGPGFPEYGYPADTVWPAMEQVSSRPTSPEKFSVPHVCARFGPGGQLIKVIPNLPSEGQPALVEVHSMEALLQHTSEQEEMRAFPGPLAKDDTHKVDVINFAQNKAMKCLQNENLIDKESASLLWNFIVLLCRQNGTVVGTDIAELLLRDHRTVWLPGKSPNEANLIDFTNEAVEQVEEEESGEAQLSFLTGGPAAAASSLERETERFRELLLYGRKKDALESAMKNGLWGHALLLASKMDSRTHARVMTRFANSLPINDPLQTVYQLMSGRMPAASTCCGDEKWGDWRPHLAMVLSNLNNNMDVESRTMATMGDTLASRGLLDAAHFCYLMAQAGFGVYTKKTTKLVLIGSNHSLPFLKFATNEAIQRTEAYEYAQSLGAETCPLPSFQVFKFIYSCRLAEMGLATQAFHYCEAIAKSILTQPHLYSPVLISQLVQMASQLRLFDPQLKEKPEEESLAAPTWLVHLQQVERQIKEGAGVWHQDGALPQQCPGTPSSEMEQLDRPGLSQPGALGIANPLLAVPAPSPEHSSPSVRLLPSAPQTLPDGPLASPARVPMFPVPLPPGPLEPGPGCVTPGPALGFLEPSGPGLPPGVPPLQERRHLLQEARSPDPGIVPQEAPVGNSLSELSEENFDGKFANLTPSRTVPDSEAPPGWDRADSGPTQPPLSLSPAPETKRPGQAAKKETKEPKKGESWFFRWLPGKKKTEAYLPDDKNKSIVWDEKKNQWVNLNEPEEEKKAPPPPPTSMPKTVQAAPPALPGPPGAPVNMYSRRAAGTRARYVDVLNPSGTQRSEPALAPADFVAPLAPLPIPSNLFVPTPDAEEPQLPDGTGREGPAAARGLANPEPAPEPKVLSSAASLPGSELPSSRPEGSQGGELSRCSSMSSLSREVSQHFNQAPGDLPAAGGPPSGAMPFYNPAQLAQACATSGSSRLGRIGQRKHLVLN
Chain of Transmembrane emp24 domain-containing protein 10 (Homo sapiens) (P49755 whole entry, the tested form may be a part): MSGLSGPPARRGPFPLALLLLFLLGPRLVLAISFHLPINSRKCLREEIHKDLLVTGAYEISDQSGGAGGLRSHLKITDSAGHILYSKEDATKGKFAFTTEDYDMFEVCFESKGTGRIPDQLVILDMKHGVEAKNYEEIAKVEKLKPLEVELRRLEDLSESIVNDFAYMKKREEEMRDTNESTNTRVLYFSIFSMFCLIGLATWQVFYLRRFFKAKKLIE
Chain of ADP-ribosylation factor-like protein 8B (Homo sapiens) (Q9NVJ2 whole entry): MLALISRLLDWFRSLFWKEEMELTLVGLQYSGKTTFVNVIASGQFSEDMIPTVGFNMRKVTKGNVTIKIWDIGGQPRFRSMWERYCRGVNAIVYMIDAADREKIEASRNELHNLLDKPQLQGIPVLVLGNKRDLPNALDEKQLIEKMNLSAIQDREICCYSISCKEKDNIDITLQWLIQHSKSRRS
Chain of Cyclin-dependent kinase 5 (Homo sapiens) (Q00535 whole entry, looked up): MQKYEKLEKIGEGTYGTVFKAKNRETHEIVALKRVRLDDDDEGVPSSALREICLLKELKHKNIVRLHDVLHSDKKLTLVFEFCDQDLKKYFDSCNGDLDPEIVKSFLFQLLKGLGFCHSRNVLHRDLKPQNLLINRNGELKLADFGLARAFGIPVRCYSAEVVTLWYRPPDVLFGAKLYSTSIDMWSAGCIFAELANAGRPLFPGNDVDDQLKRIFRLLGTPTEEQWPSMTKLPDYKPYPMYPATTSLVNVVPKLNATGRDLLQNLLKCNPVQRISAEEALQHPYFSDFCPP

## COc1cc(O)c2c(c1)/C=C/C[C@H](O)[C@H](O)C(=O)/C=C\C[C@H](C)OC2=O
[1]
  Activity: 44%

## C=CC(=O)Nc1ccccc1Nc1nc(Nc2ccc(N3CCN(C)CC3)cc2)ncc1Cl
[2]
  inhibition: 61%

## C=CC(=O)Nc1ccccc1Nc1nc(Nc2ccc(N3CCN(CCOCCOCCOCCNC(=O)CCCC[C@@H]4SC[C@@H]5NC(=O)N[C@@H]54)CC3)cc2)ncc1Cl
[3]
  Activity: Active
[4]
  Activity: Active
[5]
  Activity: Active
[6]
  Activity: Active
[7]
  Activity: Active
[8]
  Activity: Active
[9]
  Activity: Active
[10]
  Activity: Active
[11]
  Activity: Active
[12]
  Activity: Active
[13]
  Activity: Active
[14]
  Activity: Active
[15]
  Activity: Active
[16]
  Activity: Active
[17]
  Activity: Active
[18]
  Activity: Active
[19]
  Activity: Active
[20]
  Activity: Active
[21]
  IC50: 0.033 µM
[22]
  Activity: Active
[23]
  Activity: Active
[24]
  Activity: Active
